Data set [1] relates to MCF7. Briefly: Cytotoxicity against human MCF7 cells assessed as induction of cell death at 10 uM after 72 hrs by LDH assay. Particulars: mcf7, 72 h. The class given is cell-based. The procedure, abridged:
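Cell death in MCF-7 measured by LDH release. Seeding and dosing as for the MTT assay; after 72 h, lysis solution added to blank wells for 1 h to give 100% death. Supernatant mixed with substrate (INT to formazan) for 30 min at rt in the dark, then stopped and read at 490 nm. Percentage cell death reported at 10 μM; assays in triplicate.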

Data set [2] has as its system MCF7. The experiment in a line: Antiproliferative activity against human MCF7 cells assessed as cell viability pre-incubated for 24 hrs with CO2 followed by compound addition after 72 hrs by MTT assay. It is filed as functional, cell-based. In outline:
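MCF-7 grown in Eagle's MEM with 10% FBS, 2 mM L-glutamine, penicillin/streptomycin and 1% non-essential amino acids. Cells seeded at 2.5 x 10⁴ cells/mL, 24 h at 37 °C, then dosed from ethanol stocks over 1 nM–100 µM (vehicle 1% v/v ethanol) for 72 h. MTT at 1 mg/mL final, 2 h in the dark, DMSO solubilisation. Viability set against untreated controls; IC50 is the mean of three experiments in triplicate.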
A general note: Tetrazolium assays rely on reduction of a dye to a coloured formazan, in cell work by metabolically active cells.

A word on the IC50: it is the concentration that inhibits the measured activity by half.

Each structure is given as a SMILES string.

As to `COc1ccc([C@@H]2[C@H](Oc3ccccc3)C(=O)N2c2cc(OC)c(OC)c(OC)c2)cc1N`, the Activity in the data set on MCF7 [1] stood at 7.7%. In addition, the IC50 in the data set on MCF7 [2] stood at 12.2 µM.
The like results for `COc1ccc([C@@H]2[C@H](Oc3ccccc3)CN2c2cc(OC)c(OC)c(OC)c2)cc1O` were, in that order, 19.8% and 3.3 µM.
`COc1ccc([C@@H]2[C@H](Oc3cc(OC)c(OC)c(OC)c3)C(=O)N2c2cc(OC)c(OC)c(OC)c2)cc1O` (relative stereo): the Activity with MCF7 [1] worked out at 10.9%. Moreover, the half-maximal inhibitory concentration (IC50) in the data set with MCF7 [2] came out at 33 µM.
For the molecule `COc1cc(N2C(=O)[C@@H](Oc3ccccc3)[C@H]2c2cc(O)c(OC)c([N+](=O)[O-])c2)cc(OC)c1OC` (relative stereo), in the data set with MCF7 [1], the Activity is given as 12.1%. For the same molecule, the IC50 with MCF7 [2] came out at 69 µM.
For the molecule `COc1ccc(N2C(=O)[C@@H](Oc3ccccc3)[C@H]2c2ccc(OC)c(O)c2)cc1` (relative stereo), the Activity in the data set on MCF7 [1] is 10.4%. Further, in the data set with MCF7 [2], the half-maximal inhibitory concentration (IC50) was 49 µM.
On to `COc1cc(N2C(=O)[C@@H](Oc3ccccc3)[C@H]2c2cccc([N+](=O)[O-])c2)cc(OC)c1OC` (relative stereo), for which, in the data set on MCF7 [1], the Activity turned out to be 16.7%. The IC50 in the data set on MCF7 [2] turned out to be 30 µM.
Turning to `COc1cc(N2C(=O)[C@@H](Oc3ccccc3)[C@H]2c2ccc(N=[N+]=[N-])cc2)cc(OC)c1OC` (relative stereo), the Activity in the data set with MCF7 [1] was found to be 5.8%. In the data set with MCF7 [2], the IC50 amounted to 23 µM.
The like results for `COc1ccc([C@@H]2[C@@H](Oc3ccccc3)C(=O)N2c2cc(OC)c(OC)c(OC)c2)cc1[N+](=O)[O-]` (relative stereo) were, in that order, 5.2% and 4.1 µM.
`COc1cc(N2C(=O)[C@@H](Oc3ccccc3)[C@H]2c2cc(N)c(OC)c(O)c2)cc(OC)c1OC` (relative stereo): in the data set on MCF7 [1], the Activity amounted to 14%. In addition, in the data set on MCF7 [2], the IC50 amounted to 8.8 µM.
Regarding `COc1cc(N2C(=O)[C@@H](Oc3ccccc3)[C@H]2c2ccc(Br)cc2)cc(OC)c1OC` (relative stereo), in the data set with MCF7 [2], the half-maximal inhibitory concentration (IC50) stood at 48 µM.
In the case of `COc1ccc([C@@H]2[C@H](Oc3ccccc3)C(=S)N2c2cc(OC)c(OC)c(OC)c2)cc1O` (relative stereo), the Activity in the data set on MCF7 [1] came to 4.8%. The IC50 in the data set on MCF7 [2] is 7.5 µM.
The corresponding values for `COc1cc([N+](=O)[O-])c([C@@H]2[C@H](Oc3ccccc3)C(=O)N2c2cc(OC)c(OC)c(OC)c2)cc1O` (relative stereo) are 9.9% and 59 µM.
Take `COc1ccc([C@@H]2[C@H](Oc3ccccc3)C(=O)N2c2cc(OC)c(OC)c(OC)c2)cc1NC(=O)CN` (relative stereo): the IC50 in the data set on MCF7 [2] was determined as 6.5 µM.
As for `COc1cc(N2C(=O)[C@@H](Oc3ccccc3)[C@H]2c2cccc3ccccc23)cc(OC)c1OC` (relative stereo), in the data set with MCF7 [1], the Activity was 4.6%. Besides, in the data set with MCF7 [2], the concentration for half-maximal inhibition (IC50) amounted to 53 µM.
The corresponding values for `COc1ccc([C@@H]2[C@H](Oc3ccccc3)C(=O)N2c2cc(OC)c(OC)c(OC)c2)cc1` (relative stereo) are 6.5% and 35 µM.
The like results for `COc1cc(N2C(=O)[C@@H](Oc3ccccc3)[C@H]2c2ccc(O)c(O)c2)cc(OC)c1OC` (relative stereo) were, in that order, 6% and 4.5 µM.
The like results for `COc1cccc([C@@H]2[C@H](Oc3ccccc3)C(=O)N2c2cc(OC)c(OC)c(OC)c2)c1` (relative stereo) were, in that order, 22% and 171 µM.
Turning to `COc1cc(N2C(=O)[C@@H](Oc3ccccc3)[C@H]2c2cccc(O)c2)cc(OC)c1OC` (relative stereo), the Activity in the data set with MCF7 [1] stood at 22%. Moreover, the IC50 with MCF7 [2] amounted to 54 µM.
`COc1cc(N2C(=O)[C@@H](Oc3ccccc3)[C@H]2c2ccc(C#N)cc2)cc(OC)c1OC` (relative stereo): the Activity with MCF7 [1] was determined as 4.8%. Moreover, the half-maximal inhibitory concentration (IC50) with MCF7 [2] stood at 31.6 µM.
The like results for `COc1cc(N2C(=O)[C@@H](Oc3ccccc3)[C@H]2c2ccc(N)cc2)cc(OC)c1OC` (relative stereo) were, in that order, 14.7% and 160 µM.
As for `COc1cc(N2C(=O)[C@@H](Oc3ccccc3)[C@H]2c2cccc(N)c2)cc(OC)c1OC` (relative stereo), the Activity with MCF7 [1] stood at 48%. In addition, in the data set with MCF7 [2], the half-maximal inhibitory concentration (IC50) was 17 µM.
The corresponding values for `COc1cc(N2C(=O)[C@@H](Oc3ccccc3)[C@H]2c2ccc(O)cc2)cc(OC)c1OC` (relative stereo) are 0.1% and 48 µM.
`COc1ccc([C@@H]2[C@@H](Oc3ccccc3)C(=O)N2c2cc(OC)c(OC)c(OC)c2)cc1NC(=O)C(C)N` (relative stereo): the concentration for half-maximal inhibition (IC50) with MCF7 [2] stood at 0.23 µM.
For `COc1ccc([C@@H]2[C@H](Oc3ccccc3)C(=O)N2c2cc(OC)c(OC)c(OC)c2)cc1F` (relative stereo), in the data set on MCF7 [1], the Activity was found to be 70%. The IC50 with MCF7 [2] stood at 6.3 µM.
The corresponding values for `COc1ccc([C@@H]2[C@H](Oc3ccccc3)C(=O)N2c2cc(OC)c(OC)c(OC)c2)cc1OC(=O)CCCc1ccc(N(CCCl)CCCl)cc1` (relative stereo) are 8% and 0.41 µM.
The corresponding values for `COc1cc(N2C(=O)[C@@H](Oc3ccccc3)[C@H]2c2ccc(SC)cc2)cc(OC)c1OC` (relative stereo) are 8.1% and 7.7 µM.
For `COc1ccc([C@@H]2[C@H](Oc3ccccc3)C(=O)N2c2cc(OC)c(OC)c(OC)c2)cc1NC(=O)C(C)N` (relative stereo), the half-inhibitory concentration (IC50) in the data set with MCF7 [2] came out at 9.2 µM.
Regarding `COc1ccc([C@@H]2[C@H](Oc3ccccc3)C(=O)N2c2cc(OC)c(OC)c(OC)c2)cc1[N+](=O)[O-]` (relative stereo), the Activity with MCF7 [1] is on record as 5.3%. Moreover, the IC50 with MCF7 [2] was determined as 69 µM.
In the case of `COc1cc(N2C(=O)[C@@H](Oc3ccccc3)[C@H]2c2ccc3ccccc3c2)cc(OC)c1OC` (relative stereo), in the data set on MCF7 [1], the Activity is given as 10.7%. Further, the IC50 with MCF7 [2] amounted to 282 µM.
In the case of `COc1cc([C@@H]2[C@H](Oc3ccccc3)C(=O)N2c2cc(OC)c(OC)c(OC)c2)cc(OC)c1OC` (relative stereo), the Activity in the data set with MCF7 [1] was 0%. The IC50 in the data set with MCF7 [2] is 29 µM.
With `COc1ccc([C@@H]2[C@H](Oc3ccccc3)C(=O)N2c2cc(OC)c(OC)c(OC)c2)c(N)c1O` (relative stereo), the Activity in the data set with MCF7 [1] worked out at 52%. The concentration for half-maximal inhibition (IC50) with MCF7 [2] is 19 µM.
The like results for `COc1ccc([C@@H]2[C@H](Oc3ccccc3)C(=O)N2c2cc(OC)c(OC)c(OC)c2)cc1Br` (relative stereo) were, in that order, 6.4% and 5.1 µM.
Regarding `CCOC(=O)/C=C/c1ccc([C@@H]2[C@H](Oc3ccccc3)C(=O)N2c2cc(OC)c(OC)c(OC)c2)cc1` (relative stereo), the IC50 with MCF7 [2] came out at 87 µM.
Regarding `COc1ccc([C@@H]2[C@H](Oc3ccccc3)C(=O)N2c2cc(OC)c(OC)c(OC)c2)cc1NC(=O)CCCc1ccc(N(CCCl)CCCl)cc1` (relative stereo), the Activity in the data set on MCF7 [1] is 3.2%. Further, the 50% inhibitory concentration (IC50) in the data set with MCF7 [2] turned out to be 145 µM.
The like results for `COc1ccc([C@@H]2[C@H](Oc3ccccc3)C(=O)N2c2cc(OC)c(OC)c(OC)c2)cc1OC` (relative stereo) were, in that order, 11.2% and 26 µM.
The corresponding values for `COc1cc(N2C(=O)[C@@H](Oc3ccccc3)[C@H]2c2ccc([N+](=O)[O-])cc2)cc(OC)c1OC` (relative stereo) are 27% and 63 µM.
The like results for `COc1cc([C@@H]2[C@H](Oc3ccccc3)C(=O)N2c2cc(OC)c(OC)c(OC)c2)ccc1O` (relative stereo) were, in that order, 5.1% and 32 µM.
As to `COc1ccc([C@@H]2[C@@H](Oc3ccccc3)C(=O)N2c2cc(OC)c(OC)c(OC)c2)cc1Br` (relative stereo), in the data set with MCF7 [1], the Activity is 3.9%. For the same molecule, the IC50 in the data set on MCF7 [2] is 31 µM.
As to `COc1ccc([C@@H]2[C@@H](Oc3ccccc3)C(=O)N2c2cc(OC)c(OC)c(OC)c2)cc1OP(=O)(O)O` (relative stereo), the IC50 in the data set with MCF7 [2] amounted to 23 µM.
Take `COc1ccc([C@@H]2[C@H](Oc3ccccc3)C(=O)N2c2cc(OC)c(OC)c(OC)c2)c([N+](=O)[O-])c1O` (relative stereo): the Activity in the data set with MCF7 [1] stood at 12.7%. For the same molecule, the IC50 in the data set on MCF7 [2] was determined as 89 µM.
As to `COc1cc(N2C(=O)[C@@H](Oc3ccccc3)[C@H]2c2ccc3c(c2)OCO3)cc(OC)c1OC` (relative stereo), the Activity in the data set with MCF7 [1] turned out to be 8.3%. In the data set with MCF7 [2], the IC50 was found to be 48 µM.
Turning to `COc1cc(N2C(=O)[C@@H](Oc3ccccc3)[C@H]2c2ccc([S+](C)[O-])cc2)cc(OC)c1OC` (relative stereo), the Activity in the data set with MCF7 [1] was 1.7%. Further, in the data set with MCF7 [2], the concentration for half-maximal inhibition (IC50) was 20 µM.
Take `COc1cc(N)c([C@@H]2[C@H](Oc3ccccc3)C(=O)N2c2cc(OC)c(OC)c(OC)c2)cc1O` (relative stereo): the Activity in the data set with MCF7 [1] stood at 70%. In the data set with MCF7 [2], the half-inhibitory concentration (IC50) stood at 20 µM.
`COc1ccc([C@@H]2[C@H](Oc3ccccc3)C(=O)N2c2cc(OC)c(OC)c(OC)c2)cc1OP(=O)(O)O` (relative stereo): the IC50 in the data set on MCF7 [2] worked out at 42 µM.
For the molecule `COc1cc(N2C(=O)[C@@H](Oc3ccccc3)[C@H]2c2ccc(S(C)(=O)=O)cc2)cc(OC)c1OC` (relative stereo), in the data set on MCF7 [1], the Activity amounted to 10.2%. Besides, the IC50 in the data set with MCF7 [2] was determined as 62 µM.
As to `COc1ccc([C@@H]2[C@@H](Oc3ccccc3)C(=O)N2c2cc(OC)c(OC)c(OC)c2)cc1` (relative stereo), the Activity with MCF7 [1] was 7.3%. Further, the concentration for half-maximal inhibition (IC50) in the data set with MCF7 [2] came out at 6.9 µM.
For `O=C(O)CCCc1ccc(N(CCCl)CCCl)cc1` [CHLORAMBUCIL], the Activity with MCF7 [1] came to 8%. In addition, the concentration for half-maximal inhibition (IC50) in the data set on MCF7 [2] was determined as 97 µM.
